Results on three compounds are retold here after ChEMBL document CHEMBL4028901, “Novel Antitubercular 6-Dialkylaminopyrimidine Carboxamides from Phenotypic Whole-Cell High Throughput Screening of a SoftFocus Library: Structure-Activity Relationship and Target Identification Studies” (J Med Chem, 2017).

SMILES strings stand for the structures. Values after ≈ are worked out from the molar mass of the structure shown. Active and inactive are the calls of the source. The calls are words filed in the database; no cut-off is given here.

The subject of test [1] is Mycobacterium tuberculosis. Put plainly: Antibacterial activity against GFP-fused Mycobacterium tuberculosis H37RvMA expressing QcrB mutant grown in 7H9/GLU/ADC medium measured on day 7 and day 14 post inoculation by fluorescence plate reader assay. It is filed as functional. A digest of the protocol: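 Mtb::gfp strains (H37RvMa::pMSP12GFP background), two-fold dilutions 20–0.039 µM in 7H9 with Tween-80, glycerol and ADC, or in GAST-Fe pH 6.6, at 5% final DMSO. Cultures grown to OD600 ~0.6 and diluted 1:500 (7H9) or 1:100 (GAST/Fe). […] Data normalised to rifampicin and DMSO controls; MIC90 taken from dose-response curves.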

The subject of test [2] is Mycobacterium tuberculosis variant bovis BCG. As to the kind of experiment: Binding affinity to Mycobacterium bovis BCG Rv3169 using sepharose beads derivatized with 6-((3-aminopropyl)(benzyl)amino)-N-(4-(4-methylpiperazin-1-yl)phenyl)pyrimidine-4-carboxamide by LC-MS/MS based chemoproteomics assay. A digest of the protocol:
(§1)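 BCG lysate (0.25 mg) pre-incubated with compound or DMSO, then bound to probe-derivatized sepharose beads (0.04 mM) for 1 h at 4 °C. Six compound concentrations used, top 30 μM with 1:4 steps. Includes vehicle duplicates and rebinding duplicates to measure depletion. Bound proteins eluted and quantified by TMT LC-MS/MS. Apparent Kd corrected for depletion by the beads.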

For test [3] the test system is unchanged. As to the kind of experiment: Binding affinity to Mycobacterium bovis BCG Rv3768 using sepharose beads derivatized with 6-((3-aminopropyl)(benzyl)amino)-N-(4-(4-methylpiperazin-1-yl)phenyl)pyrimidine-4-carboxamide by LC-MS/MS based chemoproteomics assay. A digest of the protocol: as §1
Test [4] is described as follows: Binding affinity to Mycobacterium bovis BCG Rv3169. The settings on record: read-out: Kd(app). Set-up: species or system Mycobacterium tuberculosis variant bovis BCG.
A short description of test [5]: Binding affinity to Mycobacterium bovis BCG Rv3768. Particulars: read-out: Kd(app). Set-up: species or system Mycobacterium tuberculosis variant bovis BCG.

The compound `COc1ccc(NC(=O)c2cc(N(C)Cc3ccccc3)ncn2)cc1` came in with an MIC99 in test [1] of 20 µM (≈ 6.97 µg/mL). That is a double-digit micromolar value.

As for `O=C(Nc1ccccc1)c1ccc(=O)n(Cc2ccc(F)cc2)c1`, the outcome in test [2] and in test [3] was inactive.

In the case of `CN1CCN(c2ccc(NC(=O)c3cc(N(C)Cc4ccc(C(F)(F)F)cc4)ncn3)cc2)CC1`, the figures for the Kd in test [4] and in test [5] were 0.61 to 0.69 µM and 2.1 to 3.8 µM, respectively. Further, the outcome in test [2] and in test [3] was Active.

For orientation: MIC99 means an inhibitory concentration at the 99% level, which refers to growth in some studies and to a panel of isolates in others.
